Assay results: ChEMBL document CHEMBL3120116, “Toward synthesis of third-generation spin-labeled podophyllotoxin derivatives using isocyanide multicomponent reactions” (Eur J Med Chem, 2014)

Key:
Type in all cases: functional, cell-based
KB = test: Cytotoxicity against human KB cells after 72 hrs by SRB assay
How it was run: (§1)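 Cells seeded at 3–5 × 10^3 per well in RPMI-1640 with 10% FBS containing graded sample concentrations, exposed 72 h. Attached cells fixed with cold 50% trichloroacetic acid 30 min, stained with 0.04% SRB 30 min, bound dye dissolved in 10 mM Tris-base, absorbance read at 515 nm. Triplicate experiments; IC50 reported. KBvin is a vincristine-selected MDR KB subline.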

[1] = Cytotoxicity against human KBVIN cells after 72 hrs by SRB assay; how it was run: as §1
DU-145 = test: Cytotoxicity against human DU145 cells after 72 hrs by SRB assay; how it was run: as §1
A549 = test: Cytotoxicity against human A549 cells after 72 hrs by SRB assay; how it was run: as §1

Compound | IC50 (KB) | IC50 ([1]; kbvin) | IC50 (DU-145) | IC50 (A549) | IC50 ([1]; Homo sapiens, KBVIN, 72 h)
CCCN(C(=O)C1=CC(C)(C)N([O])C1(C)C)C(C(=O)N[C@@H]1c2cc3c(cc2[C@@H](c2cc(OC)c(OC)c(OC)c2)[C@H]2C(=O)OC[C@@H]21)OCO3)c1ccc(OC)cc1 (some centres undefined) | > 20 µM | > 20 µM | > 20 µM | > 20 µM | –
CCCN(C(=O)C1=CC(C)(C)N([O])C1(C)C)C1(C(=O)N[C@@H]2c3cc4c(cc3[C@@H](c3cc(OC)c(OC)c(OC)c3)[C@H]3C(=O)OC[C@@H]32)OCO4)CCCCC1 | > 20 µM | > 20 µM | > 20 µM | > 20 µM | –
CCCC(C(=O)N[C@@H]1c2cc3c(cc2[C@@H](c2cc(OC)c(OC)c(OC)c2)[C@H]2C(=O)OC[C@@H]21)OCO3)N(C(=O)C1=CC(C)(C)N([O])C1(C)C)C(C)(C)C (some centres undefined) | > 20 µM | > 20 µM | > 20 µM | > 20 µM | –
CCCC(C(=O)N[C@@H]1c2cc3c(cc2[C@@H](c2cc(OC)c(OC)c(OC)c2)[C@H]2C(=O)OC[C@@H]21)OCO3)N(CCC)C(=O)C1=CC(C)(C)N([O])C(C)(C)C1 (some centres undefined) | > 20 µM | > 20 µM | > 20 µM | > 20 µM | –
CCCC(C(=O)N[C@@H]1c2cc3c(cc2[C@@H](c2cc(OC)c(OC)c(OC)c2)[C@H]2C(=O)OC[C@@H]21)OCO3)N(CCC)C(=O)C1CC(C)(C)N([O])C(C)(C)C1 (some centres undefined) | > 20 µM | > 20 µM | > 20 µM | > 20 µM | –
COc1cc([C@@H]2c3cc4c(cc3[C@@H](NC(=O)C(C)(C)OC(=O)C3=CC(C)(C)N([O])C3(C)C)[C@H]3COC(=O)[C@H]23)OCO4)cc(OC)c1OC | 2.32 µM | 2.55 µM | 2.39 µM | 2.38 µM | –
COc1cc([C@@H]2c3cc4c(cc3[C@@H](NC(=O)C(OC(=O)C3=CC(C)(C)N([O])C3(C)C)c3ccccc3)[C@H]3COC(=O)[C@H]23)OCO4)cc(OC)c1OC (some centres undefined) | > 20 µM | > 20 µM | > 20 µM | > 20 µM | –
CCCC(OC(=O)C1=CC(C)(C)N([O])C1(C)C)C(=O)N[C@@H]1c2cc3c(cc2[C@@H](c2cc(OC)c(OC)c(OC)c2)[C@H]2C(=O)OC[C@@H]21)OCO3 (some centres undefined) | 7.12 µM | 8.88 µM | 7.07 µM | 8.86 µM | –
COc1cc([C@@H]2c3cc4c(cc3[C@@H](NC(=O)C3(OC(=O)C5=CC(C)(C)N([O])C5(C)C)CCCCC3)[C@H]3COC(=O)[C@H]23)OCO4)cc(OC)c1OC | 9.24 µM | 13.7 µM | 8.74 µM | 9.52 µM | –
COc1ccc(C(OC(=O)C2=CC(C)(C)N([O])C2(C)C)C(=O)N[C@@H]2c3cc4c(cc3[C@@H](c3cc(OC)c(OC)c(OC)c3)[C@H]3C(=O)OC[C@@H]32)OCO4)cc1 (some centres undefined) | 0.6 µM | 0.73 µM | 0.63 µM | 0.75 µM | –
COc1cc([C@@H]2c3cc4c(cc3[C@@H](NC(=O)C(Cc3ccccc3)OC(=O)C3=CC(C)(C)N([O])C3(C)C)[C@H]3COC(=O)[C@H]23)OCO4)cc(OC)c1OC (some centres undefined) | 6.53 µM | 7.71 µM | 6.82 µM | 7.68 µM | –
COc1cc([C@@H]2c3cc4c(cc3[C@@H](NC(=O)C(OC(=O)C3=CC(C)(C)N([O])C3(C)C)c3ccco3)[C@H]3COC(=O)[C@H]23)OCO4)cc(OC)c1OC (some centres undefined) | 7.12 µM | 7.35 µM | 6.55 µM | 7.38 µM | –
COc1cc([C@@H]2c3cc4c(cc3[C@@H](NC(=O)C(OC(=O)C3=CC(C)(C)N([O])C3(C)C)c3ccc5c(c3)OCO5)[C@H]3COC(=O)[C@H]23)OCO4)cc(OC)c1OC (some centres undefined) | 1.12 µM | 2.03 µM | 1.37 µM | 1.46 µM | –
CCCC(OC(=O)C1CC(C)(C)N([O])C(C)(C)C1)C(=O)N[C@@H]1c2cc3c(cc2[C@@H](c2cc(OC)c(OC)c(OC)c2)[C@H]2C(=O)OC[C@@H]21)OCO3 (some centres undefined) | 6.58 µM | 7.96 µM | 7.13 µM | 8.82 µM | –
CCCC(OC(=O)C1=CC(C)(C)N([O])C(C)(C)C1)C(=O)N[C@@H]1c2cc3c(cc2[C@@H](c2cc(OC)c(OC)c(OC)c2)[C@H]2C(=O)OC[C@@H]21)OCO3 (some centres undefined) | 6.88 µM | 8.35 µM | 7.27 µM | 9.05 µM | –
CCCC(C(=O)N[C@@H]1c2cc3c(cc2[C@@H](c2cc(OC)c(OC)c(OC)c2)[C@H]2C(=O)OC[C@@H]21)OCO3)N(C(=O)C1=CC(C)(C)N([O])C1(C)C)C1CCCCC1 (some centres undefined) | 9.35 µM | 8.83 µM | 11 µM | 8.98 µM | –
CCCC(C(=O)N[C@@H]1c2cc3c(cc2[C@@H](c2cc(OC)c(OC)c(OC)c2)[C@H]2C(=O)OC[C@@H]21)OCO3)N(C(=O)C1=CC(C)(C)N([O])C1(C)C)c1ccccc1 (some centres undefined) | 8.49 µM | 7.47 µM | 9.78 µM | 8.4 µM | –
COc1cc([C@@H]2c3cc4c(cc3[C@@H](NC(=O)C(c3ccccc3)N(C(=O)C3CC(C)(C)N([O])C(C)(C)C3)c3ccccc3)[C@H]3COC(=O)[C@H]23)OCO4)cc(OC)c1OC (some centres undefined) | 5.94 µM | 6.45 µM | 6.08 µM | 6.1 µM | –
CCCN(C(=O)C1=CC(C)(C)N([O])C1(C)C)C(C)(C)C(=O)N[C@@H]1c2cc3c(cc2[C@@H](c2cc(OC)c(OC)c(OC)c2)[C@H]2C(=O)OC[C@@H]21)OCO3 | > 20 µM | > 20 µM | > 20 µM | > 20 µM | –
CCCN(C(=O)C1=CC(C)(C)N([O])C(C)(C)C1)C(C)(C)C(=O)N[C@@H]1c2cc3c(cc2[C@@H](c2cc(OC)c(OC)c(OC)c2)[C@H]2C(=O)OC[C@@H]21)OCO3 | > 20 µM | > 20 µM | > 20 µM | > 20 µM | –
CCCC(C(=O)N[C@@H]1c2cc3c(cc2[C@@H](c2cc(OC)c(OC)c(OC)c2)[C@H]2C(=O)OC[C@@H]21)OCO3)N(CCC)C(=O)C1=CC(C)(C)N([O])C1(C)C (some centres undefined) | > 20 µM | > 20 µM | > 20 µM | > 20 µM | –
CCCN(C(=O)C1=CC(C)(C)N([O])C1(C)C)C(C(=O)N[C@@H]1c2cc3c(cc2[C@@H](c2cc(OC)c(OC)c(OC)c2)[C@H]2C(=O)OC[C@@H]21)OCO3)c1ccccc1 (some centres undefined) | > 20 µM | > 20 µM | > 20 µM | > 20 µM | –
COc1cc([C@@H]2c3cc4c(cc3[C@@H](O[C@@H]3O[C@@H]5CO[C@@H](C)O[C@H]5[C@H](O)[C@H]3O)[C@H]3COC(=O)[C@H]23)OCO4)cc(OC)c1O [ETOPOSIDE] | – | – | – | – | > 20 µM
